Source: ChEMBL document CHEMBL1137710, “Synthesis and in vitro antitumor activity of new quinoxaline derivatives” (2009)

Columns and labels:
Assay type in all cases: functional
COLO 205 = test: Growth inhibition of human COLO205 cells after 48 hrs by sulforhodamine B assay; conditions: COLO 205, 48 h
Method in brief: (§1)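 NCI 60-human-tumor-cell-line panel, with compounds tested over a 5-log dose range. Values are taken from dose-response curves as log10 molar concentrations: GI50 is 50% net growth inhibition, TGI is total growth inhibition, and LC50 is 50% net cell death.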

[1] = Growth inhibition of human Hs 578T cells after 48 hrs by sulforhodamine B assay; method in brief: as §1
RXF 393 = test: Growth inhibition of human RXF393 cells after 48 hrs by sulforhodamine B assay; conditions: RXF 393, 48 h; method in brief: as §1
OVCAR-3 = test: Growth inhibition of human OVCAR-3 cells after 48 hrs by sulforhodamine B assay; conditions: OVCAR-3, 48 h; method in brief: as §1
SK-MEL-28 = test: Growth inhibition of human SK-MEL-28 cells after 48 hrs by sulforhodamine B assay; conditions: SK-MEL-28, 48 h; method in brief: as §1
U-251 = test: Growth inhibition of human U251 cells after 48 hrs by sulforhodamine B assay; conditions: U-251, 48 h
Method in brief: (§2)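 Run in the NCI 60-human-tumour-cell-line panel, tested over a 5-log dose range. Dose–response curves gave three values per cell line, each as a log10 molar concentration: GI50 (50% inhibition of net cell growth), TGI (total inhibition of net growth) and LC50 (50% net cell death). The mean graph midpoint is the arithmetic mean over all lines, with insensitive lines entered at the highest concentration tested.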

NCI-H522 = test: Growth inhibition of human NCI-H522 cells after 48 hrs by sulforhodamine B assay; conditions: NCI-H522, 48 h; method in brief: as §1
MDA-MB-435 = test: Growth inhibition of human MDA-MB-435 cells after 48 hrs by sulforhodamine B assay; conditions: MDA-MB-435, 48 h; method in brief: as §1
MDA-MB-231 = test: Growth inhibition of human MDA-MB-231 cells after 48 hrs by sulforhodamine B assay; conditions: MDA-MB-231, 48 h; method in brief: as §1
SW-620 = test: Growth inhibition of human SW620 cells after 48 hrs by sulforhodamine B assay; conditions: SW-620, 48 h; method in brief: as §2
NCI-H322M = test: Growth inhibition of human NCI-H322M cells after 48 hrs by sulforhodamine B assay; method in brief: as §1
NCI/ADR-RES = test: Growth inhibition of human NCI/ADR-RES cells after 48 hrs by sulforhodamine B assay; method in brief: as §1
NCI-H23 = test: Growth inhibition of human NCI-H23 cells after 48 hrs by sulforhodamine B assay; conditions: NCI-H23, 48 h; method in brief: as §1
K562 = test: Growth inhibition of human K562 cells after 48 hrs by sulforhodamine B assay; conditions: K562, 48 h; method in brief: as §1
MCF7 = test: Anticancer activity against human MCF7 cells assessed as cell growth at 100 uM after 48 hrs by sulforhodamine B assay; conditions: MCF7, 48 h, read-out: Activity
786-0 = test: Growth inhibition of human 786-0 cells after 48 hrs by sulforhodamine B assay; conditions: 786-0, 48 h; method in brief: as §1
M14 = test: Growth inhibition of human M14 cells after 48 hrs by sulforhodamine B assay; conditions: M14, 48 h; method in brief: as §1
UACC-62 = test: Growth inhibition of human UACC62 cells after 48 hrs by sulforhodamine B assay; conditions: UACC-62, 48 h; method in brief: as §2
SNB-19 = test: Growth inhibition of human SNB19 cells after 48 hrs by sulforhodamine B assay; conditions: SNB-19, 48 h; method in brief: as §2
SK-MEL-2 = test: Growth inhibition of human SK-MEL-2 cells after 48 hrs by sulforhodamine B assay; conditions: SK-MEL-2, 48 h; method in brief: as §1
HCT-116 = test: Growth inhibition of human HCT116 cells after 48 hrs by sulforhodamine B assay; conditions: HCT-116, 48 h; method in brief: as §1
[2] = Growth inhibition of human […] cells after 48 hrs by sulforhodamine B assay; method in brief: as §1
SF-268 [3] = test: Anticancer activity against human SF268 cells assessed as cell growth at 100 uM after 48 hrs by sulforhodamine B assay; conditions: SF-268, 48 h, read-out: Activity
CAKI-1 = test: Growth inhibition of human Caki1 cells after 48 hrs by sulforhodamine B assay; conditions: CAKI-1, 48 h; method in brief: as §1
OVCAR-5 = test: Growth inhibition of human OVCAR5 cells after 48 hrs by sulforhodamine B assay; conditions: OVCAR-5, 48 h; method in brief: as §1
SK-MEL-5 = test: Growth inhibition of human SK-MEL-5 cells after 48 hrs by sulforhodamine B assay; conditions: SK-MEL-5, 48 h; method in brief: as §1
LOX IMVI = test: Growth inhibition of human LOXIMVI cells after 48 hrs by sulforhodamine B assay; method in brief: as §1
SF-268 [4] = test: Growth inhibition of human SF268 cells after 48 hrs by sulforhodamine B assay; conditions: SF-268, 48 h; method in brief: as §1
SF-295 = test: Growth inhibition of human SF295 cells after 48 hrs by sulforhodamine B assay; conditions: SF-295, 48 h; method in brief: as §1
[5] = read-out: pLC50 (the source's name) (converted)

## COc1cc(CNc2nc3cc(N)cc(N)c3nc2-c2ccccc2)cc(OC)c1OC
COLO 205
  GI50: 3.8 µM
  LC50 (50% net cell kill): > 50.1 µM
COLO 205; read-out: pTGI (converted)
  TGI: > 50.1 µM
[1]
  GI50: 3.02 µM
[1]; [5]
  CC50: > 50.1 µM
[1]; read-out: pTGI (converted)
  TGI: 33.1 µM
RXF 393
  GI50: 7.41 µM
RXF 393; [5]
  CC50: > 50.1 µM
RXF 393; read-out: pTGI (converted)
  TGI: 20 µM
OVCAR-3
  GI50: 1.15 µM
OVCAR-3; [5]
  CC50: 18.2 µM
OVCAR-3; read-out: pTGI (converted)
  TGI: 3.39 µM
SK-MEL-28
  GI50: 8.51 µM
SK-MEL-28; [5]
  CC50: 36.3 µM
SK-MEL-28; read-out: pTGI (converted)
  TGI: 17.8 µM
U-251
  GI50: 1.74 µM
  LC50 (50% net cell kill): 30.2 µM
U-251; read-out: pTGI (converted)
  TGI: 6.31 µM
NCI-H522
  GI50: > 50.1 µM
  LC50: > 50.1 µM
NCI-H522; read-out: pTGI (converted)
  TGI: > 50.1 µM
MDA-MB-435
  GI50: 0.229 µM
MDA-MB-435; [5]
  CC50: 2.88 µM
MDA-MB-435; read-out: pTGI (converted)
  TGI: 0.912 µM
MDA-MB-231
  GI50: 7.24 µM
MDA-MB-231; [5]
  CC50: 31.6 µM
MDA-MB-231; read-out: pTGI (converted)
  TGI: 15.1 µM
SW-620
  GI50: 1.55 µM
SW-620; [5]
  CC50: > 50.1 µM
SW-620; read-out: pTGI (converted)
  TGI: 4.47 µM
NCI-H322M
  GI50: 3.02 µM
  LC50: > 50.1 µM
NCI-H322M; read-out: pTGI (converted)
  TGI: 15.8 µM
NCI/ADR-RES
  GI50: 10.2 µM
NCI/ADR-RES; [5]
  CC50: 46.8 µM
NCI/ADR-RES; read-out: pTGI (converted)
  TGI: 21.9 µM
NCI-H23
  GI50: 8.71 µM
  LC50 (50% net cell kill concentration): 33.9 µM
NCI-H23; read-out: pTGI (converted)
  TGI: 17 µM
K562
  GI50: 1.78 µM
  LC50: > 50.1 µM
K562; read-out: pTGI (converted)
  TGI: > 50.1 µM
MCF7
  growth at 100 µM: 0%
786-0
  GI50: 15.5 µM
786-0; [5]
  CC50: > 50.1 µM
786-0; read-out: pTGI (converted)
  TGI: > 50.1 µM
M14
  GI50: 9.55 µM
M14; [5]
  CC50: 34.7 µM
M14; read-out: pTGI (converted)
  TGI: 18.2 µM
UACC-62
  GI50: 8.13 µM
UACC-62; [5]
  CC50: 29.5 µM
UACC-62; read-out: pTGI (converted)
  TGI: 15.5 µM
SNB-19
  GI50: 7.24 µM
  LC50: > 50.1 µM
SNB-19; read-out: pTGI (converted)
  TGI: 20.9 µM
SK-MEL-2
  GI50: 16.2 µM
SK-MEL-2; [5]
  CC50: > 50.1 µM
SK-MEL-2; read-out: pTGI (converted)
  TGI: > 50.1 µM
HCT-116
  GI50: 9.77 µM
  LC50 (concentration causing 50% net cell death): 37.2 µM
HCT-116; read-out: pTGI (converted)
  TGI: 19.1 µM
[2]
  GI50: 0.692 µM
  LC50: > 50.1 µM
[2]; read-out: pTGI (converted)
  TGI: 3.02 µM
SF-268 [3]
  growth at 100 µM: 15%
CAKI-1
  GI50: 1.91 µM
CAKI-1; [5]
  CC50: 31.6 µM
CAKI-1; read-out: pTGI (converted)
  TGI: 8.71 µM
OVCAR-5
  GI50: 21.4 µM
OVCAR-5; [5]
  CC50: > 50.1 µM
OVCAR-5; read-out: pTGI (converted)
  TGI: > 50.1 µM
SK-MEL-5
  GI50: 0.724 µM
SK-MEL-5; [5]
  CC50: 29.5 µM
SK-MEL-5; read-out: pTGI (converted)
  TGI: 7.76 µM
LOX IMVI
  GI50: 3.16 µM
  LC50: 26.3 µM
LOX IMVI; read-out: pTGI (converted)
  TGI: 10.5 µM
SF-268 [4]
  GI50: 2.95 µM
  LC50: 49 µM
SF-268 [4]; read-out: pTGI (converted)
  TGI: 14.1 µM
SF-295
  GI50: 1.66 µM
  LC50 (50% net cell kill): 37.2 µM
SF-295; read-out: pTGI (converted)
  TGI: 5.62 µM
